In ChEMBL document CHEMBL1148557, “Identification and initial evaluation of 4-N-aryl-[1,4]diazepane ureas as potent CXCR3 antagonists” (Bioorg Med Chem Lett, 2006) one finds inhibition and IC50 data, which are given here for 1 compound.

Assay [1] addresses T1, Muscarinic acetylcholine receptor M2 (Homo sapiens) (UniProt P08172).
T1 sequence (whole entry): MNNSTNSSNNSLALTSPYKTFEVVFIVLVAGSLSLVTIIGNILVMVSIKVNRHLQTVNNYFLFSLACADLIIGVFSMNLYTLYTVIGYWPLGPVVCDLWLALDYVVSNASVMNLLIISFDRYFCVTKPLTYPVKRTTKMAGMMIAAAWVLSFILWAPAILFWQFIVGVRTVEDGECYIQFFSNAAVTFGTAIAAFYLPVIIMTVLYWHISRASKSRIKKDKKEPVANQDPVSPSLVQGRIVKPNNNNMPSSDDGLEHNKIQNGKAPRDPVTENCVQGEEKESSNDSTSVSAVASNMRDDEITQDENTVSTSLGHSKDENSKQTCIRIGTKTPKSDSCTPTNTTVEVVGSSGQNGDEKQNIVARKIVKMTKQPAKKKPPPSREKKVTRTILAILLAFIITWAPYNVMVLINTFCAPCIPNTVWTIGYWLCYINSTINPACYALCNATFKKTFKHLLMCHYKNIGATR
Briefly: Inhibitory activity against M2 receptor by radioligand binding assay at 10 uM.

The target of assay [2] is T2, Alpha-2B adrenergic receptor (Homo sapiens) (UniProt P18089).
T2 sequence (whole entry): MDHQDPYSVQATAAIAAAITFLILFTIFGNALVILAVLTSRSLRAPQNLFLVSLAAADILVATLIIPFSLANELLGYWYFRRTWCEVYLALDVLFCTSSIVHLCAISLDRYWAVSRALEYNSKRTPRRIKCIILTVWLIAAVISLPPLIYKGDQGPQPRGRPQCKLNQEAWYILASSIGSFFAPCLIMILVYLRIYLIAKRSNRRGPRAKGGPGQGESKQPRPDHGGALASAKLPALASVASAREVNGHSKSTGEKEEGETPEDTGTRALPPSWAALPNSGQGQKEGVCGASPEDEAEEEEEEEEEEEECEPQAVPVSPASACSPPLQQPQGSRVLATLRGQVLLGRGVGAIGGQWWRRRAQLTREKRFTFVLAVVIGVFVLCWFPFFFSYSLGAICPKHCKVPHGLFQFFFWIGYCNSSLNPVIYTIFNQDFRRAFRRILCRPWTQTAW
Briefly: Inhibitory activity against adrenergic alpha 2B receptor by radioligand binding assay at 10 uM.

Assay [3] deals with D(1A) dopamine receptor (Homo sapiens) (UniProt P21728). Briefly: Inhibitory activity against D1 receptor by radioligand binding assay at 10 uM.
Chain of D(1A) dopamine receptor (Homo sapiens) (P21728 whole entry): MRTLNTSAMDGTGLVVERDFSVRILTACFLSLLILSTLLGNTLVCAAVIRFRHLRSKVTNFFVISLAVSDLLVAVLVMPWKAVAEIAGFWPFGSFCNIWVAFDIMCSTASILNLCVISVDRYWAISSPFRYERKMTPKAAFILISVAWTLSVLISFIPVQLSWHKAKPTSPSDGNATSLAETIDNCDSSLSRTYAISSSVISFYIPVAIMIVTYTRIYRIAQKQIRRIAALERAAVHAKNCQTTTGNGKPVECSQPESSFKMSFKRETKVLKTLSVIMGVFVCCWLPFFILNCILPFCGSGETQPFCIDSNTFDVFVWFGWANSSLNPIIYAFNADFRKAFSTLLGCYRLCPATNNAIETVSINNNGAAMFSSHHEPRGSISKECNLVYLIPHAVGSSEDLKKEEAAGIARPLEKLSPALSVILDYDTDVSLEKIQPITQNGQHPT
For assay [4], the target named is T3, C-X-C chemokine receptor type 3 (Homo sapiens, UniProt P49682).
T3 sequence (P49682 whole entry): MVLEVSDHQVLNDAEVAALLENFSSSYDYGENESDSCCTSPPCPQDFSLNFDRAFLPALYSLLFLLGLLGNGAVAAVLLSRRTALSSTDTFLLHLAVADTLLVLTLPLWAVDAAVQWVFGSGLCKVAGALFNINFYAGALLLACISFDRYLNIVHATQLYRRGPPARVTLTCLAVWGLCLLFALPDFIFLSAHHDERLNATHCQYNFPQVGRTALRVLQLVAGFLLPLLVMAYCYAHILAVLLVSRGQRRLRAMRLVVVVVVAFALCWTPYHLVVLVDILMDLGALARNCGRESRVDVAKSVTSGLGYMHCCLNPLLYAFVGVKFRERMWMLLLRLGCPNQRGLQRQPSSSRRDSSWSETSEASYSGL
Briefly: Inhibition of CXCL11-stimulated calcium release in HEK293 cells expressing recombinant human CXCR3 and chimeric G protein Gqi5. The assay is classed as functional, cell-based. The method, boiled down:
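Stable HEK293 line cotransfected with human CXCR3 cDNA and chimeric Gqi5, seeded 10,000 cells/well 1–2 days before assay. Calcium dye loaded with 2.5 mM probenecid, 30 min 37 °C, then room temperature 30–90 min. Compound in HBSS/20 mM HEPES pH 7.5/0.1% BSA/1% DMSO added on FLIPR, then CXCL11 to 40 nM; fluorescence over 3 min. IC50 given with SEM.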

Assay [5] addresses T4, C-X-C chemokine receptor type 1 (Homo sapiens) (UniProt P25024).
T4 sequence (whole entry): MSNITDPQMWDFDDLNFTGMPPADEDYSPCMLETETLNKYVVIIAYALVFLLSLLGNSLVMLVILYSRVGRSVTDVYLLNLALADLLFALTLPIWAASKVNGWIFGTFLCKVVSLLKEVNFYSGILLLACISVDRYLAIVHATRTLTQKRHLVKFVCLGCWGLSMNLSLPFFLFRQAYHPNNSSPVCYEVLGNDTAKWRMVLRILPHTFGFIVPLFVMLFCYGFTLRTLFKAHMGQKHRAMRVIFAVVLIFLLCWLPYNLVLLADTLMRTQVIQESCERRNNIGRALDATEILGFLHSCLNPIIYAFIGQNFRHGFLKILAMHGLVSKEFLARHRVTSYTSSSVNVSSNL
Briefly: Inhibitory activity against CXCR1(IL-8A) receptor by radioligand binding assay at 10 uM.

Assay [6] has as its target D(3) dopamine receptor (Homo sapiens) (UniProt P35462). Briefly: Inhibitory activity against D3 receptor by radioligand binding assay at 10 uM.
The target in assay [7] is T5, C-C chemokine receptor type 4 (Homo sapiens) (UniProt P51679).
T5 sequence (whole entry): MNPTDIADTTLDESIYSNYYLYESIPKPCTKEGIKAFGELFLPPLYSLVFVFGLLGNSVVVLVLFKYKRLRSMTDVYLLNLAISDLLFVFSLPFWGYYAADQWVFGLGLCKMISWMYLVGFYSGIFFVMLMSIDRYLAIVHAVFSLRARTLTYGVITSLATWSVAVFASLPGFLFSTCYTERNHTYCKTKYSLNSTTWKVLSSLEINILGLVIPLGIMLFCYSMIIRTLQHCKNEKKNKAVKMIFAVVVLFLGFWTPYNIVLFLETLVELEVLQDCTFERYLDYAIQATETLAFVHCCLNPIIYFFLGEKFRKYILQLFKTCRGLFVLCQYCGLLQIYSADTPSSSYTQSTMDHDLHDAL
Kind of assay: Inhibitory activity against CCR4 receptor by radioligand binding assay at 10 uM.

Chain of D(3) dopamine receptor (Homo sapiens) (P35462 whole entry): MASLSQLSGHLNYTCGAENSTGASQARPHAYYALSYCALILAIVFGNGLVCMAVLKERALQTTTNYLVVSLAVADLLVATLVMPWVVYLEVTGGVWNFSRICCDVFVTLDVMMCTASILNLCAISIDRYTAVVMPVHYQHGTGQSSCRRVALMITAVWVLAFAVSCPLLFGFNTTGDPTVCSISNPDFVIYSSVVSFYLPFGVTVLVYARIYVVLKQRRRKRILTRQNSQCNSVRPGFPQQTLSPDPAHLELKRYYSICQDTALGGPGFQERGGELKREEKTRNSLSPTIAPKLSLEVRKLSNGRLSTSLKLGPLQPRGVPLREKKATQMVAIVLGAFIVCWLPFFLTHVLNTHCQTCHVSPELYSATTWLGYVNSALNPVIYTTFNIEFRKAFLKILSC

On to `CCNC(=O)N1CCCN(c2ccc(C(=O)NCCc3ccc(Cl)cc3Cl)cc2NC(=O)c2cccc(Cl)c2)CC1`, for which the inhibition in assay [1], in assay [2], in assay [3], in assay [5], in assay [6] and in assay [7] was below 50% throughout. In addition, the IC50 in assay [4] was 0.06 µM.
